Results reported in ChEMBL document CHEMBL1134845, “Syntheses and biological activities of a novel group of steroidal derived inhibitors for human Cdc25A protein phosphatase” (J Med Chem, 2001).

How the values were obtained:
LOX IMVI = assay: Growth inhibitory activity was determined against LOX IMVI cancer cell line of melanoma; assay type: functional, Homo sapiens
How it was run: (§1)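 NCI 60 human tumour cell line screen run at the National Cancer Institute. Cell growth and viability read with the protein stain sulforhodamine B, which binds basic amino acids of cells left attached after washing. […] MG MID is the mean GI50 calculated over all panels.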

[1] = target: T1, Receptor-type tyrosine-protein phosphatase C (Homo sapiens, UniProt P08575); assay: Inhibitory activity tested against Human CD45 Phosphatase (assay using p-nitrophenyl phosphate (pNPP) as substrate)
T1 sequence (P08575 whole entry): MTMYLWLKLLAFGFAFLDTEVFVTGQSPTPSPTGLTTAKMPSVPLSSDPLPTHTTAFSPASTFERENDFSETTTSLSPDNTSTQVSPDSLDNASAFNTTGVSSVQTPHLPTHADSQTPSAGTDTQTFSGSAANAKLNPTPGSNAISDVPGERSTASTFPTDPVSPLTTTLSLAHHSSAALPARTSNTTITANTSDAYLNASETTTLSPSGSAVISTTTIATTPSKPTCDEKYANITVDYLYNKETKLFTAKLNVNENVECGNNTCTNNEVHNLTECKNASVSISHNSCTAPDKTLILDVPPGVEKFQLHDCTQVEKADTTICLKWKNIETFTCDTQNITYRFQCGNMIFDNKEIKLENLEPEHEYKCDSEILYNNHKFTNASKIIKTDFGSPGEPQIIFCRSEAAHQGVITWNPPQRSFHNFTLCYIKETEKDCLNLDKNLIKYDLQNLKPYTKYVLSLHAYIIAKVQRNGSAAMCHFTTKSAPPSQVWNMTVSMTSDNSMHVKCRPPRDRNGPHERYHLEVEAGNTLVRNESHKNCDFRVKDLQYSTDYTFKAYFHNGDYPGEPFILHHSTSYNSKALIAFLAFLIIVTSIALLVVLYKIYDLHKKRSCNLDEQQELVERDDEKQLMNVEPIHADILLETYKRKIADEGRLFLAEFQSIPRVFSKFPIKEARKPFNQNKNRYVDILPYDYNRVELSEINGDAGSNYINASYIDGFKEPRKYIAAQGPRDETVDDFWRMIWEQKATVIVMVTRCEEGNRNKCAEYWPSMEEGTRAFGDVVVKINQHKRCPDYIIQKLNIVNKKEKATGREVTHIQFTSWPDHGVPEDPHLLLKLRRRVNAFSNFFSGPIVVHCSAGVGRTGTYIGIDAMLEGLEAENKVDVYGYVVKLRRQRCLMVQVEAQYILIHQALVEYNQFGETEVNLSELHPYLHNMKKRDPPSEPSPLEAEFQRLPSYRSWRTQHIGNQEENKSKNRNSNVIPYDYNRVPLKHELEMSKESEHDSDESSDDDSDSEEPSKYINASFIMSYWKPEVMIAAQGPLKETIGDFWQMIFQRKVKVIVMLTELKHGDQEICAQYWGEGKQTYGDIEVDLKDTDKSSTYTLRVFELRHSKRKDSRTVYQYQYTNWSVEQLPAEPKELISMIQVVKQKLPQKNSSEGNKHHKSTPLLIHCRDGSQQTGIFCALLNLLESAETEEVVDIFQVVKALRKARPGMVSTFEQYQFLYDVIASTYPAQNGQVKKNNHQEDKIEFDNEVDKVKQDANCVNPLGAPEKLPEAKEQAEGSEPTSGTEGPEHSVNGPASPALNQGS

U-251 = assay: Growth inhibitory activity was determined against U-251 cancer cell line of CNS cancer; assay type: functional; conditions: Homo sapiens; how it was run: as §1
UO-31 = assay: Growth inhibitory activity was determined against UO-31 cancer cell line of renal cancer; assay type: functional; conditions: Homo sapiens; how it was run: as §1
NCI/ADR-RES = assay: Growth inhibitory activity was determined against NCI/ADR-RES cancer cell line of Breast cancer; assay type: functional, Homo sapiens; how it was run: as §1
NCI-H23 = assay: Growth inhibitory activity was determined against NCI-H23 cancer cell line of non-small cell lung cancer; assay type: functional, Homo sapiens; how it was run: as §1
[2] = target: Receptor-type tyrosine-protein phosphatase C, CD45 (Homo sapiens) (UniProt P08575); assay: Inhibitory activity tested against human CD45 (receptor-type tyrosine-protein phosphatase C)
PC-3 = assay: Growth inhibitory activity PC-3 cancer cell line of Prostate cancer; assay type: functional; conditions: Homo sapiens; how it was run: as §1
[3] = target: T2, M-phase inducer phosphatase 1 (Homo sapiens, UniProt P30304); assay: Inhibitory activity tested against cell division cycle 25A (assay using fluorescein diphosphate (FDP) as substrate)
T2 sequence (P30304 whole entry): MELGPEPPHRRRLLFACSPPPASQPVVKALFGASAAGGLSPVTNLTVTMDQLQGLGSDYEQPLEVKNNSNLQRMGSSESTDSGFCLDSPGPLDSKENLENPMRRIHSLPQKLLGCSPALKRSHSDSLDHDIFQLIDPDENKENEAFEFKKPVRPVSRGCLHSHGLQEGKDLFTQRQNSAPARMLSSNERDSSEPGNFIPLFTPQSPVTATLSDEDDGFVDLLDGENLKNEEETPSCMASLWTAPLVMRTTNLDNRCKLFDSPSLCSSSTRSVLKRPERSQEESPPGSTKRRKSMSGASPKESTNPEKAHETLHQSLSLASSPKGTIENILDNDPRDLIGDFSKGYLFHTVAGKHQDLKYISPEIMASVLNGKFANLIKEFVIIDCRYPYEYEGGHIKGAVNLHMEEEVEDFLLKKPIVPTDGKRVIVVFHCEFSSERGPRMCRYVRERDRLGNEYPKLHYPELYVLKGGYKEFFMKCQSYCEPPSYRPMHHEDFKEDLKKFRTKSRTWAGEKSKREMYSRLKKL
How it was run: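 Recombinant human GST-Cdc25A fusion protein, each batch calibrated so that FDP was dephosphorylated linearly over 20 min. Fluorescein diphosphate was the substrate. Reactions ran 15 min at 25 °C in the dark and were stopped with sodium orthovanadate. IC50 came from at least two independent runs, each in triplicate.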

SF-539 = assay: Growth inhibitory activity was determined against SF-539 cancer cell line of CNS cancer; assay type: functional; conditions: Homo sapiens; how it was run: as §1
COLO 205 = assay: Growth inhibitory activity was determined against COLO 205 cancer cell line colon cancer; assay type: functional, Homo sapiens; how it was run: as §1
786-0 = assay: Growth inhibitory activity was determined against 786-0 cancer cell line of renal cancer; assay type: functional; conditions: Homo sapiens; how it was run: as §1
OVCAR-8 = assay: Growth inhibitory activity was determined against OVCAR-8 cancer cell line of Ovarian cancer; assay type: functional; conditions: Homo sapiens; how it was run: as §1
OVCAR-3 = assay: Growth inhibitory activity was determined against OVCAR-3 cancer cell line of Ovarian cancer; assay type: functional; conditions: Homo sapiens; how it was run: as §1
T47D = assay: Growth inhibitory activity was determined against T-47D cancer cell line of Breast cancer; assay type: functional, Homo sapiens; how it was run: as §1
SK-MEL-5 = assay: Growth inhibitory activity was determined against SK-MEL-5 cancer cell line of melanoma; assay type: functional, Homo sapiens; how it was run: as §1
SN12C = assay: Growth inhibitory activity was determined against SN12C cancer cell line of renal cancer; assay type: functional; conditions: Homo sapiens; how it was run: as §1
HCC 2998 = assay: Growth inhibitory activity was determined against HCC2998 cancer cell line colon cancer; assay type: functional, Homo sapiens; how it was run: as §1
HT-29 = assay: Growth inhibitory activity was determined against HT-29 cancer cell line colon cancer; assay type: functional, Homo sapiens; how it was run: as §1
BT-549 (Homo sapiens) = assay: Growth inhibitory activity was determined against BT-549 cancer cell line of Breast cancer
A549 = assay: Growth inhibitory activity was determined against A549/ATCC cancer cell line of non-small cell lung cancer; assay type: functional, Homo sapiens; how it was run: as §1
[4] = Inhibitory activity against PSPTase
How it was run: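 Human GST-Cdc25A fusion protein, with each batch calibrated for linear dephosphorylation of fluorescein diphosphate over 20 min. Run 15 min at 25 °C in the dark and stopped with sodium orthovanadate. Fluorescein monophosphate read at ex 485/em 530 nm. IC50 from at least two independent determinations, each in triplicate; variation from the mean within ±20%.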

[5] = target: T2, M-phase inducer phosphatase 1; assay: Inhibitory activity tested against cell division cycle 25A (assay using p-nitrophenyl phosphate (pNPP) as substrate)

CC(C)CCCC(C)[C@H]1CC[C@H]2[C@H](CC(=O)O)[C@@H](C(C)CCCCC#N)CC[C@]12C (stereo in doubt; 22)
GI50 (LOX IMVI): 4.69 µM | IC50 [1]: 8.6 µM | GI50 (U-251): 4.35 µM | GI50 (UO-31): 8.74 µM | GI50 (NCI/ADR-RES): 8.2 µM | GI50 (NCI-H23): 5.85 µM | IC50 [2]: 8.6 µM | GI50 (PC-3): 6.88 µM | IC50 [3]: 1.9 µM | GI50 (SF-539): 5.01 µM | GI50 (COLO 205): 5.55 µM | GI50 (786-0): 7.18 µM | GI50 (OVCAR-8): 8.02 µM | GI50 (OVCAR-3): 5.19 µM | GI50 (T47D): 9.27 µM | GI50 (SK-MEL-5): 7.71 µM | GI50 (SN12C): 6.46 µM | GI50 (HCC 2998): 4.77 µM | GI50 (HT-29): 5.18 µM | GI50 (BT-549 (Homo sapiens)): 6.2 µM | GI50 (A549): 4.35 µM

C=C1[C@@H](O)[C@@H]2O[C@]3(CC[C@H](/C=C/[C@@H](C)[C@@H]4CC(C)=C[C@@]5(O[C@H](C[C@@](C)(O)C(=O)O)CC[C@H]5O)O4)O3)CC[C@H]2O[C@@H]1[C@@H](O)C[C@H](C)[C@H]1O[C@@]2(CCCCO2)CC[C@H]1C [OKADAIC ACID]
IC50 [4]: 0.049 µM

CC1=CC[C@H]2C(C)(C)CCC[C@]2(C)[C@H]1C(C)[C@H](OS(=O)(=O)O)[C@H](C)CCCc1ccoc1 (stereo partly drawn)
IC50 [5]: 7.8 µM
